# Hit rate of the full screen: of about 2,000 compounds, about 10 (0.5%) were called active. The entries come from a sample that favours actives as a whole. Values without a mark were called inactive.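 The calls were made as follows: active = inhibition above 30%; inactive = the rest.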
# Target: Protein-arginine deiminase type-4 (Homo sapiens) (UniProt Q9UM07)
# Experiment: blockers of protein arginine deiminase 4 – biochemical, fluorescence polarization, primary screen (AID 463073);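 also: 0% = PAD4 with DMSO and 100% = wells lacking PAD4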
# Conditions: recombinant PAD4, RFA probe fluorescence polarization; at 5 µM; stronger effect = higher value
# Summary of the method: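 System: recombinant PAD4. Amount: PAD4 at 2 µM in dispensed buffer, before additions. Doses: single 5 µM final compound concentration. Timing: 30 min 25 °C preincubation, 5 h 37 °C labeling. Benchmarks: wells lacking PAD4 as full-inhibition control. Repeats: single well per compound. Measured by: FP, ex 525 nm, em 598 nm.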
# Sequence of Protein-arginine deiminase type-4 (Homo sapiens) (Q9UM07 whole entry, looked up): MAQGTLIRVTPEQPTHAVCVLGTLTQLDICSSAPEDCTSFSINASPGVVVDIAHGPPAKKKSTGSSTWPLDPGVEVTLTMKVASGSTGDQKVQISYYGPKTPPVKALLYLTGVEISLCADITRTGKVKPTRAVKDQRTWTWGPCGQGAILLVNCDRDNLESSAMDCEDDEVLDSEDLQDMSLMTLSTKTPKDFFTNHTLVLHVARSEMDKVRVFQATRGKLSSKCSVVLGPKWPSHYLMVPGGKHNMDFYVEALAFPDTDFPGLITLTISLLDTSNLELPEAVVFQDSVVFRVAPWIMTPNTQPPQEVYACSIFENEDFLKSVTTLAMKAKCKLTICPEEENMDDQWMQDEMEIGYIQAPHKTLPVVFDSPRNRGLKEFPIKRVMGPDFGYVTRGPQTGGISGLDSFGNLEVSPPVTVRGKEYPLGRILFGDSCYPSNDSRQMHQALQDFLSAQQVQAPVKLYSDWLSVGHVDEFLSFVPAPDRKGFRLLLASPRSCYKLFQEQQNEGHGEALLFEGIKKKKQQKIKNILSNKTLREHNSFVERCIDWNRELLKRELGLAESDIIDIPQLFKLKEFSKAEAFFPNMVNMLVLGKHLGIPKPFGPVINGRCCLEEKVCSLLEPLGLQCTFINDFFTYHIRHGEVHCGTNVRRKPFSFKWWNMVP
row,Compound,inhibition
1,COc1cc(NC(=S)NN2CCN(C)CC2)cc(OC)c1OC,-5.47%
2,CN(C)C(=O)C12CCC(C)(c3nc4ccccc4nc31)C2(C)C (configuration not stated),3.6%
3,CCOC(=O)C(Cc1cc(C(C)=O)ccc1OC(C)C)C(=O)OCC,2.78%
4,Cc1cccc(C)c1NS(=O)(=O)c1ccc(NC(=O)c2ccc(Cl)c([N+](=O)[O-])c2)cc1,5.98%
5,CC(NC(=O)OCc1ccccc1)C(=O)N1CC(O)CC1C(=O)O (configuration not stated),6.64%
6,Cn1c2c(c(=O)[nH]c1=O)C(c1ccc(O)cc1)C1=C(N2)c2ccccc2C1=O (configuration not stated),4.81%
7,CSCCC(NC(=O)OC(C)(C)C)C(=O)Oc1ccc2c(=O)c(-c3ccc4c(c3)OCCO4)coc2c1 (configuration not stated),14.1%
8,COC(=O)CN1CC(=O)N(c2ccccc2)C1=S,-0.98%
9,O=C(CN1C(=O)c2ccccc2S1(=O)=O)Nc1ccccc1,-2.01%
10,Cc1ccccc1NC(=O)C1c2ccccc2Oc2ccccc21,-0.73%
11,CSCCC(NC(=O)/C(=C/c1ccc2c(c1)OCO2)NC(=O)c1cccc([N+](=O)[O-])c1)C(=O)O (configuration not stated),-0.41%
12,c1ccc(Nc2ccccn2)nc1,-4.7%
13,COc1ccc(N2C(=O)C3C(C2=O)C(C(=O)c2ccccc2)N2CCCC32)cc1 (configuration not stated),2.54%
14,Cc1ccccc1-c1nn(-c2ccc(F)cc2F)cc1CNCCN(C)C,-4.06%
15,O=C(NC(=S)Nc1nc(-c2ccccc2)cs1)c1ccco1,4.01%
16,COc1ccc(NC2=C(Cl)C(=O)N(c3ccccc3)C2=O)c(OC)c1,7.44%
17,CC12CCC(C(=O)NNc3ccccc3)(C(=O)C1=O)C2(C)C (configuration not stated),-2.07%
18,COc1ccc(OC)c(C(=O)c2coc3ccc(O)cc23)c1,-2.55%
19,CC1(C)C(=O)OC(/C=C\c2ccccc2)C(C)(C)C1=O (configuration not stated),-4.36%
20,CCOc1cccc(N2C(=O)CC(N(CCc3ccc(OC)c(OC)c3)C(=O)CC)C2=O)c1 (configuration not stated),4.11%
21,CCOc1ncnc2c1[nH]c1ccccc12,1.88%
22,COc1cc(CNCCc2ccccc2F)ccc1OCC(=O)N1CCCCC1,-1.57%
23,COc1cc(=O)n(C)c2ccccc12,0.98%
24,C/C=C(/C(=C/C)c1ccc(O)cc1)c1ccc(O)cc1,0.21%
25,COc1ccc(-c2nc(C)c(C(C)=O)n2O)cc1OC,2.19%

row,Compound,inhibition
1,CCCCC/C=C\C[C@H](O)/C=C/c1cccc(C[C@H](O)CCCCO)n1,4.29%
2,CCOC(=O)C1NN=C(C(=O)c2ccccc2)C1c1ccc(Cl)cc1 (configuration not stated),1.88%
3,CC1(C)Cc2nc3oc4c(NCc5ccccc5)ncnc4c3cc2CO1,1.79%
4,CCN1C(=O)C(CC(=O)Nc2ccc(OC)cc2)N(CCc2ccc(F)cc2)C1=S (configuration not stated),3.71%
5,C/C(=N\NC(=O)c1ccccc1[N+](=O)[O-])c1ccc(Br)s1,-5.19%
6,Cn1nc(-c2ccc(Cl)cc2)nc2c(=O)n(C)c(=O)nc1-2,90.7% (active)
7,CN1C(=O)C(O)(CC(=O)c2ccccc2O)c2cc(Br)ccc21 (configuration not stated),-1.81%
8,CN(C)CCCNc1ncnc2c1cnn2-c1ccccc1,-1.45%
9,CCOc1ccc2nc(N/C(N)=N/S(C)(=O)=O)nc(C)c2c1,-1.87%
10,CCc1cc2c(C)cc(=O)oc2cc1OC(=O)C1CCCN1C(=O)OC(C)(C)C (configuration not stated),1.27%
11,Cc1ccnc(NS(=O)(=O)c2ccc(N)cc2)n1,1.25%
12,CC1(C)C(=O)OC(C(=O)c2ccc(Cl)cc2)C(C)(C)C1=O (configuration not stated),-1.03%
13,CCOC(=O)C(NC(=O)CCC(=O)Nc1ccc(S(N)(=O)=O)cc1)C(O)c1ccccc1 (configuration not stated),-0.41%
14,Cc1c(O)c(=O)ccn1C,4.09%
15,COc1cccc(OC)c1C(=O)NCCSC1CCCCC1,-2.94%
16,O=C(O)CCn1c(=S)n(CCC(=O)O)c2ccccc21,3.98%
17,O=C1NCC2=C1C(c1ccccc1)Nc1ccccc1N2 (configuration not stated),58.3% (active)
18,C=C(C)Cn1c(NCCOC)nc2c1c(=O)[nH]c(=O)n2C,1.67%
19,CCOC(=O)c1c(C)oc2c1C(=O)c1ccccc1C2=O,61.9% (active)
20,CN1CCCN=C1COC(=O)C(O)(c1ccccc1)C1CCCCC1 (configuration not stated),-4.01%
21,Cc1ccc(SCC(=O)Nc2nccs2)cc1,-3.72%
22,C[C@]12CC[C@@H]3c4ccc(O)cc4[C@@H](O)C[C@H]3[C@@H]1CC[C@@H]2O,2.58%
23,CC1(CC(=O)Nc2ccccc2)NC(=S)N(c2ccccc2)N1 (configuration not stated),0.19%
24,CCOc1ccc(N2C(=O)CNC2=S)cc1,0.84%
25,CC(C)OC(=O)C1C2C=CC3(CN(CC4CCCO4)C(=O)C13)O2 (configuration not stated),3.74%

row,Compound,inhibition
1,COc1ccc(N2C(=O)C3CCCN3C2=O)cc1 (configuration not stated),4.89%
2,CC(C)CN1CCN(Cc2ccc3ncccc3c2)CC1CCO (configuration not stated),5.67%
3,Cn1c(=O)c2c(nc(SCCN3CCCCC3)n2C)n(C)c1=O,4.29%
4,COc1ccc(C(=O)NC(=O)NC2(C(Cl)(Cl)Cl)OCCO2)cc1,3.68%
5,Cc1cc(C)c(NC(=O)NC(=O)C(Cl)(Cl)Cl)c(C)c1,-2.27%
6,COc1ccc(C(CC(=O)N2CCOCC2)C(C)C)cc1 (configuration not stated),4.61%
7,CC12CCC(C(=O)Nc3ccccc3Br)(C/C1=N\O)C2(C)C (configuration not stated),2.8%
8,CC(C)CC(=O)Nc1ccc2oc(-c3ccncc3)nc2c1,1.75%
9,O=C(CSCc1ccccc1)NCCCN1CCOCC1,-0.81%
10,COc1ccc(C(=O)[C@H]2[C@H]3C(=O)N(c4ccccc4)C(=O)[C@H]3C3C=CC=NN32)cc1 (some centres not stated),2.34%
11,O=C(O)CCSCCC(=O)O,-2.7%
12,Cc1nc(C2CC(=O)OC23CCCCC3)cs1 (configuration not stated),-0.47%
13,CC(=O)OCC1OC(n2ccc(=O)[nH]c2=O)C(O)C1O (configuration not stated),1.17%
14,COc1ccc(CNC(=O)c2c(O)c3cccc4c3n(c2=O)CCC4)cc1,4.58%
15,NC[C@H]1O[C@H](O[C@H]2[C@H](O)[C@@H](O[C@H]3O[C@H](CO)[C@@H](O)[C@H](N)[C@H]3O)[C@H](N)C[C@@H]2N)[C@H](N)C[C@@H]1O,0.78%
16,CC(=O)c1cc2c(cc1NC(=O)c1ccco1)OCCO2,-1.18%
17,COC(=O)c1[nH]c2ccc(F)cc2c1NC(=O)C1=COCCO1,6.4%
18,COC(=O)c1ccc2c(c1)C(=O)/C(=C/c1ccc(O)cc1)O2,2.19%
19,CC(NC(=O)c1ccc(OC2CCN(Cc3ccccn3)CC2)cc1)c1ccccc1 (configuration not stated),-1.87%
20,COc1ccc(C(=O)Nc2nc3ccccc3c(=O)[nH]2)cc1,0.21%
21,COc1ccc(C(C)=O)c2c1OCCO2,6.78%
22,O=C1CC[C@@H](CN(Cc2ccccc2)Cc2cn[nH]c2-c2cc3ccccc3o2)N1,-4.5%
23,COc1ccc(CN2CCCC(C(=O)c3ccc(Cl)cc3)C2)cc1Cn1cccn1 (configuration not stated),-0.23%
24,COc1ccc2c(C=O)cn(C)c2c1,-2.41%
25,Cc1ccc(CSCC(=O)N2CCCC2)cc1,0.78%

row,Compound,inhibition
1,CCOC(=O)C(NC(C)=O)C(O)c1ccc([N+](=O)[O-])cc1 (configuration not stated),3%
2,COC(=O)[C@@H](N)CS,2.39%
3,COC(=O)C1=C(C)N(C)C(=S)NC1c1ccc(Cl)cc1 (configuration not stated),0.42%
4,CCOc1ccc(N2C(=O)CC(NCCNc3ccc([N+](=O)[O-])cn3)C2=O)cc1 (configuration not stated),9.78%
5,OCC(O)CN1CCN(c2ccccc2)CC1 (configuration not stated),-2.45%
6,Cc1ccc(S(=O)(=O)N[C@@H](Cc2ccccc2)C(=O)CCl)cc1,39.7% (active)
7,O=P(c1ccccc1)(c1ccccc1)c1nc(-c2ccc(Cl)cc2)oc1N1CCOCC1,4.58%
8,CC(C)C(=O)Nc1c(O)c2ccccc2[nH]c1=O,-3.74%
9,C=CCNC(=S)N1CCc2c([nH]c3ccccc23)C1C (configuration not stated),-0.07%
10,CC1(C)CC(C(CC(=O)N2CCCC2)Cc2ccccc2)CCO1 (configuration not stated),-1.3%
11,CC(=O)NC1C(OCCOc2ccc(Cl)cc2Cl)OC(COC(C)=O)C(OC(C)=O)C1OC(C)=O (configuration not stated),2.94%
12,O=C(O)c1cnccn1,1.59%
13,Cc1cccc(OCC(=O)Nc2ccc(C(=O)NCC(C)C)cc2)c1,0.21%
14,CC(=O)c1c(N)nc2n(c1=O)CCCCC2,2.24%
15,Cc1ccc2c(c1)C1OCCC1C1N2C(=O)C2C(C(=O)O)C3C=CC21O3 (configuration not stated),6.06%
16,COc1ccc(C2=C(CN(C)C)C(c3ccccc3)c3ccccc3O2)cc1 (configuration not stated),-1.24%
17,COc1cc2c(cc1OC)C(c1ccccc1)=NCC2,3.38%
18,C[C@H](NC(=O)Nc1ccccc1F)C(=O)O,3.34%
19,CCOc1cc2c3c(c1)C(C)=CC(C)(C)N3C(=O)C2=O,-0.07%
20,Cn1nc(-c2ccccn2)nc2c(=O)n(C)c(=O)nc1-2,98.2% (active)
21,O=c1c(-c2ccccc2)c(O)c2cccc3c2n1CCC3,5.09%
22,COC(=O)c1[nH]c(=O)c2ccccc2c1O,66.5% (active)
